In ChEMBL document CHEMBL5385940 (J Nat Prod, 2024):
Calls of active or inactive are those of the source. The calls are words filed in the database; no cut-off is given here.

What was measured:
[1] = Cytotoxicity against mouse 3T3-L1 cells assessed as cell viability at 5 uM incubated for 48 hrs by CCK-8 assay relative to control; format: toxicity, cell-based; conditions: read-out: Activity
Procedure, shortened: (§1)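 3T3-L1 preadipocytes seeded at 1 × 10^3 cells/well and left 12 h, then exposed to alkaloids for 48 h. Viability by CCK-8, absorbance at 450 nm, relative to control. Lovastatin 5 μM included. Mean ± SD, n = 3.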

[2] = Cytotoxicity against mouse 3T3-L1 cells assessed as cell viability at 10 uM incubated for 48 hrs by CCK-8 assay relative to control; format: toxicity, cell-based; conditions: read-out: Activity; procedure, shortened: as §1
[3] = Cytotoxicity against mouse 3T3-L1 cells assessed as cell viability at 25 uM incubated for 48 hrs by CCK-8 assay relative to control; format: toxicity, cell-based; conditions: read-out: Activity; procedure, shortened: as §1
[4] = Cytotoxicity against mouse 3T3-L1 cells assessed as cell viability at 50 uM incubated for 48 hrs by CCK-8 assay relative to control; format: toxicity, cell-based; conditions: read-out: Activity; procedure, shortened: as §1
[5] = Cytotoxicity against mouse 3T3-L1 cells assessed as cell viability at 100 uM incubated for 48 hrs by CCK-8 assay relative to control; format: toxicity, cell-based; conditions: read-out: Activity; procedure, shortened: as §1
3T3-L1 [6] = experiment: Anti-adipogenic activity in mouse 3T3-L1 preadipocytes assessed as inhibition of lipid accumulation incubated for 6 days by Nile Red staining based fluorescence microscopic analysis; format: functional, cell-based; conditions: time 6.0 day
[7] = Cytotoxicity against mouse 3T3-L1 cells assessed as cell viability at 15 uM incubated for 48 hrs by CCK-8 assay relative to control; format: toxicity, cell-based; conditions: read-out: Activity; procedure, shortened: as §1
[8] = Cytotoxicity against mouse 3T3-L1 cells assessed as cell viability at 20 uM incubated for 48 hrs by CCK-8 assay relative to control; format: toxicity, cell-based; conditions: read-out: Activity; procedure, shortened: as §1
[9] = Cytotoxicity against mouse 3T3-L1 cells transfected with Lenti-PPARgamma-Luc reporter assessed as cell viability at 0.1 uM incubated for 48 hrs by CCK-8 assay relative to control; format: toxicity, cell-based; conditions: read-out: Activity
Procedure, shortened: (§2)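 3T3-L1-Lenti-PPARγ-Luc reporter cells (lentivirus-transduced) exposed to alkaloids at a range of concentrations. Viability by CCK-8, absorbance at 450 nm, relative to control, used to set maximum noncytotoxic concentrations. Triplicate.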

[10] = Cytotoxicity against mouse 3T3-L1 cells transfected with Lenti-PPARgamma-Luc reporter assessed as cell viability at 1 uM incubated for 48 hrs by CCK-8 assay relative to control; format: toxicity, cell-based; conditions: read-out: Activity; procedure, shortened: as §2
[11] = Cytotoxicity against mouse 3T3-L1 cells transfected with Lenti-PPARgamma-Luc reporter assessed as cell viability at 5 uM incubated for 48 hrs by CCK-8 assay relative to control; format: toxicity, cell-based; conditions: read-out: Activity; procedure, shortened: as §2
[12] = Cytotoxicity against mouse 3T3-L1 cells transfected with Lenti-PPARgamma-Luc reporter assessed as cell viability at 10 uM incubated for 48 hrs by CCK-8 assay relative to control; format: toxicity, cell-based; conditions: read-out: Activity; procedure, shortened: as §2
[13] = Cytotoxicity against mouse 3T3-L1 cells transfected with Lenti-PPARgamma-Luc reporter assessed as cell viability at 15 uM incubated for 48 hrs by CCK-8 assay relative to control; format: toxicity, cell-based; conditions: read-out: Activity; procedure, shortened: as §2
[14] = Cytotoxicity against mouse 3T3-L1 cells transfected with Lenti-PPARgamma-Luc reporter assessed as cell viability at 20 uM incubated for 48 hrs by CCK-8 assay relative to control; format: toxicity, cell-based; conditions: read-out: Activity; procedure, shortened: as §2
[15] = Cytotoxicity against mouse 3T3-L1 cells transfected with Lenti-PPARgamma-Luc reporter assessed as cell viability at 25 uM incubated for 48 hrs by CCK-8 assay relative to control; format: toxicity, cell-based; conditions: read-out: Activity; procedure, shortened: as §2
[16] = Cytotoxicity against mouse 3T3-L1 cells transfected with Lenti-PPARgamma-Luc reporter assessed as cell viability at 30 uM incubated for 48 hrs by CCK-8 assay relative to control; format: toxicity, cell-based; conditions: read-out: Activity; procedure, shortened: as §2
3T3-L1 [17] = experiment: Anti-adipogenic activity in mouse 3T3-L1 cells transfected with Lenti-PPARgamma-Luc reporter assessed as inhibition of PPARgamma expression by luminescence based microplate reader analysis; format: functional, cell-based
3T3-L1 [18] = experiment: Inhibition of adipogenesis in mouse 3T3-L1 cells assessed as downregulation of PPARgamma relative protein level […] by Western blot analysis; format: functional, cell-based
Procedure, shortened: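 Differentiated 3T3-L1 adipocytes treated with alkaloids at several doses. Lysed in RIPA with PMSF on ice for 30 min. Proteins transferred to PVDF and blocked with 5% skim milk for 2 h at 25 °C. Primary antibody 2 h, HRP secondary 1 h. PPARγ protein level expressed relative to control. n = 3.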

Structure (SMILES)	viability at 48 h, 5 µM [1] [%]	viability at 48 h, 10 µM [2] [%]	viability at 48 h, 25 µM [3] [%]	viability at 48 h, 50 µM [4] [%]	viability at 48 h, 100 µM [5] [%]	Activity (3T3-L1 [6])	viability at 48 h, 15 µM [7] [%]	viability at 48 h, 20 µM [8] [%]	viability at 48 h, 0.1 µM [9] [%]	viability at 48 h, 1 µM [10] [%]	viability at 48 h, 5 µM [11] [%]	viability at 48 h, 10 µM [12] [%]	viability at 48 h, 15 µM [13] [%]	viability at 48 h, 20 µM [14] [%]	viability at 48 h, 25 µM [15] [%]	viability at 48 h, 30 µM [16] [%]	Activity (3T3-L1 [17])	inhibition (3T3-L1 [18])
COc1cc2c(cc1O)C(Cc1ccc(O)c(-c3c(O)c(OC)cc4c3C(Cc3ccc(O)cc3)N(C)CC4)c1)N(C)CC2 (stereo unspecified)	> 80	> 80	> 80	> 80	> 80													
COc1cc2c(cc1OC)[C@@H](Cc1ccc(O)c(Oc3cc4c(cc3OC)CCN(C)[C@@H]4Cc3ccc(O)cc3)c1)N(C)CC2	> 80	> 80	< 80			Dose-Dependent Effect	> 80	> 80	> 80	> 80	> 80	> 80	> 80	< 80	< 80	< 80	Dose-Dependent Effect	Active
